Measured values published in paper PMC5901721 (Cancer research, 2018).

Key:
[1] = system: SCC12 cells; conditions: cited from earlier work
[2] = system: MLC2 phosphorylation in SCC12 cells; conditions: cited from earlier work
[3] = system: MRCKα; assay: MRCKα pS1003 western blot in HEK293 cells expressing FLAG-MRCKα; assay type: cell-based, human; conditions: 2 hours
Outline: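 HEK293 cells were transfected with 10 μg pEF-FLAG-MRCKα using a lipid reagent. After 48 h, they were treated 2 h with DMSO, 3 μM or 1 μM test compound. Cells were washed in PBS and lysed in 1% SDS, 50 mM Tris-HCl pH 7.4. Lysates were shredded and analysed by SDS-PAGE and western blot for MRCKα pS1003.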

[4] = system: CDK2/Cyclin A; assay: Kinase selectivity profiling, 115 kinase panel; assay type: biochemical; conditions: 1 µM compound
[5] = system: MRCKβ; assay type: cell-based, human; conditions: MDA MB 231 cells, inducible kinase domains, 60 minutes
Outline: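 MDA MB 231 cells with doxycycline-inducible MRCKβ, ROCK1 or ROCK2 kinase domains were plated at 1.1×10⁵/well. After 24 h, 1 µg/ml doxycycline was given for 18 h, then test compound for 60 min. Lysis was in 50 mM Tris-HCl pH 7.4, 0.5% SDS with phosphatase inhibitors. pMLC2 was measured by quantitative western blot; mean ± SEM of 3-4 independent replicates.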

[6] = system: 757 cancer cell lines; assay: Cancer cell line screen; assay type: cell-based, human; conditions: 72 hours, up to 10 µM, p<0.05
Outline: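 757 human cancer cell lines spanning 45 cancer types were seeded in 1536-well plates and exposed to a 7-point, half-log dilution series of test compound with a top concentration of 10 μM.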

[7] = system: TSSK1 (STK22D); assay: Kinase selectivity profiling, 115 kinase panel; assay type: biochemical; conditions: 1 µM compound
[8] = system: ROCK1; assay: Kinase selectivity profiling, 115 kinase panel; assay type: biochemical; conditions: 1 µM compound; apparent Km for ATP
[9] = system: PKCα; assay: Kinase selectivity profiling, 115 kinase panel; assay type: biochemical; conditions: 1 µM compound
[10] = system: MLC2 phosphorylation in SCC12 cells; assay: MLC2 phosphorylation in SCC12 cells; assay type: cell-based, human
Outline: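 SCC12 cells were plated at 5×10⁵ per well of a 6-well plate. After 24 h, they were treated 2 h with DMSO or a dose range of test compound. Cells were washed in PBS, lysed in 1% SDS, 50 mM Tris-HCl pH 7.4, shredded, and analysed by SDS-PAGE western blotting for MLC2 phosphorylation.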

[11] = biological target: T1, DMPK (Homo sapiens, UniProt Q09013); assay: Competitive LanthaScreen Eu TR-FRET kinase binding assay; conditions: read-out: Kd DMPK; displacement of fluorescent tracer; Cheng-Prusoff equation
T1 sequence (Q09013 1-629): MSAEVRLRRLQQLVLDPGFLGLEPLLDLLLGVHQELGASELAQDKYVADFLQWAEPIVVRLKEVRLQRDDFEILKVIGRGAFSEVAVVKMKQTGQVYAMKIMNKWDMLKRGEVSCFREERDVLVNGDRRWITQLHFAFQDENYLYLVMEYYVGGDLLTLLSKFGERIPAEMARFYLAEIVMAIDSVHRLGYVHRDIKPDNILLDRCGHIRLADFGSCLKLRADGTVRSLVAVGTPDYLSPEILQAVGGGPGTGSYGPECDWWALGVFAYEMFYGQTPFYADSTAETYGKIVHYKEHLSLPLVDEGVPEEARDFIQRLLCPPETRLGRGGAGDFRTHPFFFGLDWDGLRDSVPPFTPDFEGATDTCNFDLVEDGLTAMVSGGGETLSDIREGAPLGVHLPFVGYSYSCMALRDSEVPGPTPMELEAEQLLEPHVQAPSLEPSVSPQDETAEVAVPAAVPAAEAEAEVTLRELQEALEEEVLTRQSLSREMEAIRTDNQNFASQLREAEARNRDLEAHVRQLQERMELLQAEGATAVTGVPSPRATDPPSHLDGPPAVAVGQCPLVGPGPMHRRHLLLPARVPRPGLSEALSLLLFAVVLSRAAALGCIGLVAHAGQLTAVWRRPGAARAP

[12] = system: SCC12 cells; assay: SCC12 cell viability; assay type: cell-based, human; conditions: 24 hour treatment
[13] = system: SCC12 cells; assay: Operetta high content morphology analysis; assay type: cell-based, human; conditions: 2 hours
Outline: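 SCC12 cells were seeded at 1.5×10⁴ per 96-well and grown 24 h, then treated 2 h with DMSO or a dose range of test compound. Fixation was 4% PFA for 15 min, permeabilisation 0.5% Triton X-100 for 15 min, blocking 1% BSA for 30 min. Staining used phalloidin, DAPI and a whole-cell stain, followed by automated high-content imaging and morphology analysis.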

[14] = biological target: T1, DMPK; assay: Kinase selectivity profiling, 115 kinase panel; assay type: binding; conditions: 1 µM compound
[15] = Skin and blood concentrations after topical application to FVB mice; assay type: in vivo; conditions: FVB mouse
Outline: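 FVB mice received topical test compound in 80% (v/v) DMSO under several regimens: once at 10 μg or 25 μg; 4 × 25 μg over 2 days; or 8 × 25 μg (4 days on, 2 off, 4 on), with vehicle controls. Mice were culled 2, 4, 8 or 24 h after the final dose. Skin and blood concentrations were measured by a contract laboratory; mean ± SD from 3 mice per condition.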

[16] = system: MRCKβ; assay: Out-sourced dose-response kinase assays; assay type: biochemical; conditions: Cheng-Prusoff equation
[17] = system: MRCKα pS1003; assay: MRCKα pS1003 staining of mouse skin after topical treatment; assay type: in vivo; conditions: FVB mouse, topical 4 X 25 µg over 2 days
Outline: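 FVB mice (5 per group) received topical 25 μg test compound in 50 μL 80% (v/v) DMSO, or 50 μL vehicle. Four applications were given over 2 days. Mice were culled 2 h after the final treatment, and skin was taken for MRCKα pS1003 staining.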

[18] = system: MRCKα; assay: In vitro MRCKα autophosphorylation and MLC2 phosphorylation assay; assay type: biochemical; conditions: dephosphorylated immunoprecipitated FLAG-MRCKα
Outline: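 FLAG-MRCKα (wild type, K106M or S1003A) was expressed in HEK293 for 2 days and immunoprecipitated on beads. They were incubated with lysate of IPTG-induced bacteria expressing MLC2, with western blot read-out.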

[19] = system: CDK9/Cyclin T1; assay: Kinase selectivity profiling, 115 kinase panel; assay type: biochemical; conditions: 1 µM compound
[20] = Skin and blood concentrations at DMBA/TPA experimental endpoint; assay type: in vivo, mouse; conditions: DMBA/TPA mice, topical 25 μg 5 times per week
Outline: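 DMBA/TPA-initiated and promoted FVB mice were dosed topically with test compound 25 μg in 50 μL 80% (v/v) DMSO, 5 times per week. Skin and blood compound concentrations were measured by a contract laboratory at study end.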

[21] = system: MRCKα pS1003; assay: MRCKα pS1003 immunohistochemistry in DMBA/TPA treated skin and papillomas; assay type: in vivo, mouse; conditions: DMBA/TPA mice, topical 25 μg 5 times per week
Outline: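 Skin sections from DMBA/TPA mice dosed topically with 25 μg test compound in 80% DMSO or vehicle were stained for MRCKα pS1003. Normal skin and papilloma areas were selected, cells auto-detected and cytoplasmic intensity measured. Histoscore = %low×100 + %medium×200 + %high×300. Data are mean ± SD from 19 mice per group; two-tailed unpaired t-tests.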

[22] = system: ROCK2; assay: Kinase selectivity profiling, 115 kinase panel; assay type: biochemical; conditions: 1 µM compound; apparent Km for ATP
[23] = system: SCC12 cells; assay: Phalloidin F-actin immunofluorescence; assay type: cell-based, human; conditions: SCC12, 1 µM
Outline: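 SCC12 cells on glass coverslips were grown overnight, then given medium with 1 μM test compound or DMSO. Cells were fixed in 4% paraformaldehyde/PBS for 15 min and permeabilised with 0.5% Triton X-100 for 5 min. F-actin was stained with Alexa 488 phalloidin, mounted with DAPI and imaged by confocal microscopy.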

[24] = system: SCC12 cells; assay: SCC12 organotypic invasion assay; assay type: cell-based, human; conditions: SCC12, 0.4 μM, relative to DMSO vehicle
[25] = system: SCC12 cells; assay: Random migration; assay type: cell-based, human; conditions: SCC12, 0.4 μM, 6 hours
Outline: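 SCC12 cells were plated at 2×10⁴ per well of an image-lock 96-well plate. After 24 h, medium was changed to DMSO or 0.4 μM test compound. Individual cells were tracked over 6 h to give accumulated distance, Euclidean distance, velocity and directionality. Data are mean ± SEM of 120 cells; two-tailed unpaired t-tests.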

[26] = system: skin papillomas; assay: DMBA/TPA two-stage chemical carcinogenesis model of SCC; assay type: in vivo, mouse; conditions: topical 25 μg 5 times per week for 14 weeks
Outline: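 40 FVB mice received topical DMBA 25 μg in acetone on day 1. From day 5 they received TPA 4.7 μg in acetone three times weekly. From day 5, groups of 20 also got test compound 25 μg in 50 μL 80% DMSO or vehicle, 5 times/week for 14 weeks. Tumour size and number were recorded weekly, blinded. Culling was at 12 mm papilloma diameter. Data are mean ± SD, 20 mice.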

[27] = system: MRCKβ; assay: In-house kinase assay Ki compared with out-sourced values; assay type: biochemical
[28] = system: CDK9/Cyclin K; assay: Kinase selectivity profiling, 115 kinase panel; assay type: biochemical; conditions: 1 µM compound
[29] = system: PKCγ; assay: Kinase selectivity profiling, 115 kinase panel; assay type: biochemical; conditions: 1 µM compound; apparent Km for ATP
[30] = topical 25 µg twice per day for 2 days

## O=C(Nc1cn[nH]c1-c1ccccn1)c1nn(C2CCNCC2)cc1Cl [BDP5290]
[1]
  SCC12 organotypic invasion: inhibited SCC12 organotypic invasion
[2]
  MLC phosphorylation: reduced MLC phosphorylation
[3]; 3 µM
  pS1003 immunoreactivity: blocked

## c1cc(-c2c[nH]c3nccc(N4CCC[C@@]5(CCCCN5)C4)c23)ncn1 [BDP9066]
[4]
  inhibition of CDK2/Cyclin A: > 75%
[5]
  selectivity of pMLC2 inhibition for MRCKβ relative to ROCK1 or ROCK2: > 100 times
[6]
  number of cancer types significantly resistant relative to all cancer cell lines: 4
  number of cancer types significantly sensitive relative to all cancer cell lines: 8
[7]
  inhibition of TSSK1 (STK22D): > 75%
[8]
  inhibition of ROCK1: > 75%
[9]
  inhibition of PKCα: > 75%
[10]; SCC12 cells pMLC2
  increase in cellular potency relative to BDP5290: 5 fold
[10]; read-out: EC50 inhibition of MLC2 phosphorylation, SCC12 cells, 2 hours
  EC50: 64 nM
[11]
  Kd: 0.98 nM
[12]; all concentrations up to 0.5 µM
  SCC12 cell viability: unaffected
[12]; SCC12 cells, 1 μM
  decrease in viability: 25%
[13]; SCC12, 0.5 μM
  proportion of irregularly shaped cells: increased
  proportion of regularly shaped cells: reduced proportions
[13]; SCC12, dose range
  2D cell area: increased
  cell roundness: decreased
[13]; SCC12, varying concentrations
  proportion of elongated cells: did not vary
[14]
  inhibition of DMPK: > 75%
[15]; topical
  higher concentration in skin, repeated 25 μg doses relative to single 10 μg dose: 2.8 fold
[15]; [30]
  mean concentration in blood: 40 nM
  mean concentration in skin: 26000 nM
[15]; topical, single 25 μg or 8 X 25 μg
  level in blood after 24 hours: undetectable
[15]; topical, single 25 μg or 8 X 25 μg (either regimen)
  concentration in skin 24 hours after final dosing: over 16 μM
[16]
  minimum fold-selectivity for MRCKβ against all kinases tested (calculated Ki): 27 times
[17]
  epidermal MRCKα pS1003 positive staining: significantly reduced
[18]
  MRCKα S1003 autophosphorylation in vitro: blocked
  recombinant MLC2 phosphorylation by MRCKα in vitro: blocked
[19]
  inhibition of CDK9/Cyclin T1: > 75%
[3]; 1 µM
  pS1003 immunoreactivity: blocked
[20]
  compound in blood at experimental endpoint: undetectable
  mean concentration in skin at experimental endpoint: > 1000 nM
[21]
  MRCKα pS1003 histoscores in papillomas: reduced
  MRCKα pS1003 histoscores in the treated skin area: reduced
  MRCKα pS1003 immunohistochemistry staining: significant decreases
[22]
  inhibition of ROCK2: > 75%
[23]
  bundling of filamentous actin at cortical and cytoplasmic regions: reduced
[24]
  decrease in the percentage of invading cells: 50%
[25]
  directionality of cell motility: No differences
  reduction of accumulated distance travelled: 21%
  reduction of mean Euclidean distance travelled: 18%
  reduction of mean cell velocity: 21%
[26]
  average papilloma volume per mouse vs DMSO: significantly reduced
  total papilloma numbers per mouse vs DMSO: not different
  total tumor volume per mouse vs DMSO: significantly reduced
[27]
  affinity (MRCKβ Ki determined in-house) higher than the DMPK Kd: 42 fold
[28]
  inhibition of CDK9/Cyclin K: > 75%

## c1csc(-c2c[nH]c3nccc(N4CCC[C@@]5(CCCCN5)C4)c23)n1 [BDP8900]
[5]
  selectivity of pMLC2 inhibition for MRCKβ relative to ROCK1 or ROCK2: > 562 times
[6]
  number of cancer types significantly resistant relative to all cancer cell lines: 6
  number of cancer types significantly sensitive relative to all cancer cell lines: 10
[11]
  Kd: 0.8 nM
[14]
  inhibition of DMPK: > 75%
[29]
  inhibition of PKCγ: > 75%
[16]
  minimum fold-selectivity for MRCKβ against all kinases tested (calculated Ki): 43 times
[27]
  affinity (MRCKβ Ki determined in-house) higher than the DMPK Kd: 33 fold
